Results taken from PMC7233370 (Journal of medicinal chemistry, 2020).
Entries after “also recorded” stand apart in the source; their conditions may differ.

Columns and labels:
[1] = target: T1, GS activity in Rat-1 cell lysates (Rattus norvegicus, UniProt A2RRU1); assay: GS activity in Rat-1 cell lysates, 14C-glucose incorporation; type: biochemical; settings: 100 μM compound; 0.75 mg/mL lysate; 0.2 mM UDPG, 1 mM G6P
T1 sequence (A2RRU1 1-738): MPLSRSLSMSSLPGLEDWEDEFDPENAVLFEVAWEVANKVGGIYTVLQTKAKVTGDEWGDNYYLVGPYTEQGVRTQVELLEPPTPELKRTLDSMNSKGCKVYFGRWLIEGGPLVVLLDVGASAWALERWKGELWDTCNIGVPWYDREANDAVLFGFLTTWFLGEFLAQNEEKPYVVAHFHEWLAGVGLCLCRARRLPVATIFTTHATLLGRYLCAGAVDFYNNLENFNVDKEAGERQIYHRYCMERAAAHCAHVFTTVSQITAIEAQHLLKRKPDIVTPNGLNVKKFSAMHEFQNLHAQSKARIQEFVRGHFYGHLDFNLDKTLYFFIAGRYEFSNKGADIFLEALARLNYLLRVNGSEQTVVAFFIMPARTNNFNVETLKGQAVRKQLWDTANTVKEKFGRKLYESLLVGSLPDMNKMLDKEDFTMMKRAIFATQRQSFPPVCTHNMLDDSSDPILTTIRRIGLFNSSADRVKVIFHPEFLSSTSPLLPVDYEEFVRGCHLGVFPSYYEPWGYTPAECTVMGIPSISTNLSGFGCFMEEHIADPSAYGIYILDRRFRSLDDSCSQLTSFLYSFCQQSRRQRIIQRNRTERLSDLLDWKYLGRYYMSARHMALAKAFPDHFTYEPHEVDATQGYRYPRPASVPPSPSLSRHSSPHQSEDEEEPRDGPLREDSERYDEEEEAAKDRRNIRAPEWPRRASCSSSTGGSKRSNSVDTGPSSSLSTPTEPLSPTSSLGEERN
Outline: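 Rat-1 fibroblasts were grown in DMEM/10% FBS to confluence. Cells were lysed in EDTA/EGTA/NaF buffer with protease inhibitors, vanadate and Triton, freeze-scraped, sonicated, and the lysate diluted 2-fold. Assay: 50 mM Tris-HCl pH 7.8, 6.7 mg/ml glycogen, 0.2 mM UDPG, 1 mM G6P, 2% DMSO, test compound 100 µM. Read-out: 14C-glucose incorporation as % of DMSO control.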

hGYS1Δ634S8,11N = target: T2, hGYS1Δ634S8,11N (Homo sapiens, UniProt P13807, S11N/S8N); assay: 14C-glucose incorporation assay, hGYS1Δ634S8,11N inhibition; type: biochemical; settings: read-out: inhibition of truncated hGYS1 (hGYS1Δ634S8,11N)
T2 sequence (P13807 1-634 S8N/S11N limits assumed): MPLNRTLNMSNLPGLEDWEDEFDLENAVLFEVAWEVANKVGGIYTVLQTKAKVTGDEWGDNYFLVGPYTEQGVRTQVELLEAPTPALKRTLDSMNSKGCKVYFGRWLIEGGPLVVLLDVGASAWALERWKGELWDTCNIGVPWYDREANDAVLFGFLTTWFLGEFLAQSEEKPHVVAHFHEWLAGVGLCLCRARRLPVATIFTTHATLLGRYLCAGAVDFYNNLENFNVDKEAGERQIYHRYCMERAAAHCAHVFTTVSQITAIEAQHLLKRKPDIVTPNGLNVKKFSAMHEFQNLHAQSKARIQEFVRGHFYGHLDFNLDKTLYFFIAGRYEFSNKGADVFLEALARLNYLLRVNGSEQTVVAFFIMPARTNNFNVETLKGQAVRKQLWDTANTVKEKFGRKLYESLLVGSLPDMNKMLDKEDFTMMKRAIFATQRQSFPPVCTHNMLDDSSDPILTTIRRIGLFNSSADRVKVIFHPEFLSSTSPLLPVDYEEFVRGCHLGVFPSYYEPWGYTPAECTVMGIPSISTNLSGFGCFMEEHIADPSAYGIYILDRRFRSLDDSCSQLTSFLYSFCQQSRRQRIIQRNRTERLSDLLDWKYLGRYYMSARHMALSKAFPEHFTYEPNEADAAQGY

yGsy2p [2] = target: T3, yGsy2p (Saccharomyces cerevisiae, UniProt P27472); assay: 14C-glucose incorporation assay, yGsy2p inhibition; type: biochemical; settings: co-variation of UDPG and inhibitor
T3 sequence (P27472 1-705): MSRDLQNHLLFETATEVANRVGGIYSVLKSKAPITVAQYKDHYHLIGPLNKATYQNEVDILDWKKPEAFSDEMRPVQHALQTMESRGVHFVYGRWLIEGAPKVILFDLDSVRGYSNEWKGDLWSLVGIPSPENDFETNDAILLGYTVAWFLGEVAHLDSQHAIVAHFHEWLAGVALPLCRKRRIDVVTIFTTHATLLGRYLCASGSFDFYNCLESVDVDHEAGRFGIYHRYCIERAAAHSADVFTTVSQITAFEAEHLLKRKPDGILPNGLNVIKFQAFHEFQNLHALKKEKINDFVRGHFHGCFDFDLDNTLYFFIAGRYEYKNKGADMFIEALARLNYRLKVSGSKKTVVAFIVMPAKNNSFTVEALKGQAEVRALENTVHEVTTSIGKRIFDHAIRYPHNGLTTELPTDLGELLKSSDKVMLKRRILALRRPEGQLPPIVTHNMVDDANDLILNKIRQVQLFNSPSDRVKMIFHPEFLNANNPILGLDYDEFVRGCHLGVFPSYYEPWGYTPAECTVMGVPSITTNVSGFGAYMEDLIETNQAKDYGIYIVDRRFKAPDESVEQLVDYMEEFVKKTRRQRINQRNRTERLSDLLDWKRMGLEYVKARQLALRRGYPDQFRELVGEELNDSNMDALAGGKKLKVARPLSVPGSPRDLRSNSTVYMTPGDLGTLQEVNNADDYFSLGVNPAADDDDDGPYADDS

[3] = target: T4, GS activity in HEK293-PTG cell lysates (Homo sapiens, UniProt P13807); assay: GS activity in HEK293-PTG cell lysates, 14C-glucose incorporation; type: biochemical; settings: 100 μM compound; 0.15 mg/mL lysate; 0.2 mM UDPG, 1 mM G6P
T4 sequence (P13807 1-737): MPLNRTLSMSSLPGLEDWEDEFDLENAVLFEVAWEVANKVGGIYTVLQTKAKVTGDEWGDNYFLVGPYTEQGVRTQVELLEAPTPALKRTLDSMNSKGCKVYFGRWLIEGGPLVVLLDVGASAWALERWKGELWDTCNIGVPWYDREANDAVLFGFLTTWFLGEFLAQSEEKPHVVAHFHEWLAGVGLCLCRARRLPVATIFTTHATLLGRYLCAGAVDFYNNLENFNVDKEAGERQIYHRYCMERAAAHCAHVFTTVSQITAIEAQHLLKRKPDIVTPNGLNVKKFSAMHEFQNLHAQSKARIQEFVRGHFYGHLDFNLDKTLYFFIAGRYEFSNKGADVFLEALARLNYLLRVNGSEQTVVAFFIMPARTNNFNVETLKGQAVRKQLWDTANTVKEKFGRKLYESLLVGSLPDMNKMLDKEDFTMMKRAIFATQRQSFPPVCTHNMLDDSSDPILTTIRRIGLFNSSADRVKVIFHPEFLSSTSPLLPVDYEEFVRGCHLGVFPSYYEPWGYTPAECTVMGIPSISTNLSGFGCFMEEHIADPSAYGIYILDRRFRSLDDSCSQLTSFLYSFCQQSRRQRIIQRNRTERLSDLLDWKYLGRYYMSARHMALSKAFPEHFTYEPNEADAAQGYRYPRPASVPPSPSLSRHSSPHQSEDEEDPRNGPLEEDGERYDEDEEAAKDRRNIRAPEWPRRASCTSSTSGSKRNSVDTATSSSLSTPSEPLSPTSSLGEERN
Outline: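 HEK293 cells stably transfected with mouse PTG (hygromycin-selected mixed clones) were grown to confluence. Cells were lysed in EDTA/EGTA/NaF buffer with protease inhibitors, vanadate and Triton, freeze-scraped, sonicated, and the lysate diluted 10-fold. Assay: 50 mM Tris-HCl pH 7.8, 6.7 mg/ml glycogen, 0.2 mM UDPG, 1 mM G6P, 2% DMSO, test compound 100 µM. Read-out: 14C-glucose incorporation as % of DMSO control.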

wild-type hGYS1 = target: T5, wild-type hGYS1 (Homo sapiens, UniProt P13807); assay: 14C-glucose incorporation assay, wild-type hGYS1 inhibition; type: biochemical; settings: for improvement in potency toward hGYS1 relative to H23: ratio of IC50 values versus H23
T5 sequence (P13807 1-737): T4 sequence (P13807 1-737)

yGsy2p Y513L mutant = yGsy2p Y513L mutant (Saccharomyces cerevisiae, UniProt P27472, Y513L); assay: Inhibition of yGsy2p active-site mutant Y513L; type: biochemical; settings: saturating G6P (7.2 mM)
Chain of yGsy2p Y513L mutant (P27472 whole entry Y513L): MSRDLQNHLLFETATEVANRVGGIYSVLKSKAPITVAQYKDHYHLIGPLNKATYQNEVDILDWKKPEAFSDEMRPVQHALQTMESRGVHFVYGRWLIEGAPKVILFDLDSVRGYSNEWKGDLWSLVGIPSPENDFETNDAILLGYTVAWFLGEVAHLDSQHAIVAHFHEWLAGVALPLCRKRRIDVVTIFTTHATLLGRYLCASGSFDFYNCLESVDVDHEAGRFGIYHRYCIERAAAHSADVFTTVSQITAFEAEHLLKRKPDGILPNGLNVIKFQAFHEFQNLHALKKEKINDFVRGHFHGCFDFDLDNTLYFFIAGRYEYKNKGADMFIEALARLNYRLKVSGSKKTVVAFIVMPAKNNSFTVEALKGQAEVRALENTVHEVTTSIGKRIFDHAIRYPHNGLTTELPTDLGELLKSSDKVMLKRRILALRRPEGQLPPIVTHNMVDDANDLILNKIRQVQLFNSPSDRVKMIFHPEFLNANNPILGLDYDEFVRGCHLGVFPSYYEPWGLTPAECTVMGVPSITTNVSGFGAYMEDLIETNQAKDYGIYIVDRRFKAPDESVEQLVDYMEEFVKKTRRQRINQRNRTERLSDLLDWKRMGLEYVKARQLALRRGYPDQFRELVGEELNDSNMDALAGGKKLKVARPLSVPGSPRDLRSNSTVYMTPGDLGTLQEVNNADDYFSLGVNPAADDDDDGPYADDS

yGsy2p [4] = target: T3, yGsy2p; assay: Activation of yGsy2p by G6P, 14C-glucose incorporation assay; type: biochemical
Outline: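 His-tagged yeast Gsy2p was expressed in E. coli BL21(DE3) and purified by Ni-NTA then Q-Sepharose. Radiochemical 14C-glucose incorporation assay run at varied G6P. % activation was fitted to a hyperbolic binding equation to give AC50. Done in triplicate.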

yGsy2p [5] = target: T3, yGsy2p; assay: Fluorescence polarization competitive displacement of tracer from yGsy2p; type: binding
Outline: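 Fluorescein-labelled glucosamine-6-phosphate tracer at 20 nM final with 4.2 µM yeast Gsy2p in 15 mM Tris-HCl pH 7.8, 15 mM NaCl. Unlabelled G6P titrated from 0.68 µM to 40 mM. Incubated 10 min at 25°C, then polarization read (ex 485/em 535 nm, mP). EC50 of the displacement fit taken as Kd. Triplicate.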

hGYS1 [6] = target: T6, hGYS1 (Homo sapiens, UniProt P13807); assay: Fluorescence polarization displacement of tracer from hGYS1; type: binding; settings: FP assay with hGYS1
T6 sequence (P13807 1-737): T4 sequence (P13807 1-737)

hGYS1 [7] = target: T6, hGYS1; assay: Activation of hGYS1 by G6P or GlcN6P, 14C-glucose incorporation assay; type: biochemical
Outline: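 Full-length human GYS1 was expressed in insect cells. Radiochemical 14C-glucose incorporation assay run at varied G6P or GlcN6P. % activation was plotted against activator concentration and fitted to a hyperbolic binding equation to give AC50. Done in triplicate.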

yGsy2p [8] = target: T3, yGsy2p; assay: Fluorescence polarization saturation binding of tracer to yGsy2p
Outline: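 Yeast Gsy2p titrated from 0 to 50 µM against 20 nM final fluorescein-labelled glucosamine-6-phosphate tracer in 15 mM Tris-HCl pH 7.8, 15 mM NaCl. Incubated 10 min at 25°C, then polarization read (ex 485/em 535 nm, mP). Saturation curve fitted to a hyperbolic equation for Kd. Triplicate.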

Structure (SMILES): COc1cc(-c2c(-c3ccccc3)ncn2CCC2CCCN2C)ccc1O (racemic) [Compound H23, (rac)-2-methoxy-4-(1-(2-(1-methylpyrrolidin-2-yl)ethyl)-4-phenyl-1H-imidazol-5-yl)phenol]
- reduction of synthase activity in Rat-1 cell lysate [1]: did not significantly inhibit
- inhibition at 100 µM (hGYS1Δ634S8,11N): > 20%
- mode of inhibition of yGsy2p with respect to varied UDPG (yGsy2p [2]): competitive
- reduction of synthase activity in HEK293-PTG cell lysate [3]: did not significantly inhibit

Structure (SMILES): Cc1[nH]nc(-c2ccc(O)c(O)c2O)c1-c1ccc(Cl)cc1 [Compound 11]
- improvement in potency toward hGYS1 relative to H23 (wild-type hGYS1): 16 fold

Structure (SMILES): Oc1ccc(-c2c(-c3ccc(O)c(O)c3O)n[nH]c2C(F)(F)F)cc1 [Compound 23, 4-(4-(4-hydroxyphenyl)-3-(trifluoromethyl)-1H-pyrazol-5-yl)pyrogallol]
- inhibition of Y513L mutant compared with wild-type yGsy2p (yGsy2p Y513L mutant): compromised; also recorded: decreased potency
- improvement in potency toward hGYS1 relative to H23 (wild-type hGYS1): more than 300 fold
- mode of inhibition for wild-type hGYS1 (wild-type hGYS1; versus UDPG): competitive

Structure (SMILES): O=c1ccn([C@@H]2O[C@H](COP(=O)(O)OP(=O)(O)O)[C@@H](O)[C@H]2O)c(=O)[nH]1 [UDP, reference compound]
- mode of inhibition of yGsy2p with respect to varied UDPG (yGsy2p [2]): competitive

Structure (SMILES): O=C[C@H](O)[C@@H](O)[C@H](O)[C@H](O)COP(=O)(O)O [Compound G6P, glucose-6-phosphate]
- AC50 (yGsy2p [4]): 98.1 ± 3.1 µM
- Kd (yGsy2p [5]): 70.9 ± 3.6 µM
- displacement of GlcN6P-coupled fluorophore or fluorophore alone from hGYS1 (hGYS1 [6]): unable to displace
- AC50 (hGYS1 [7]): 1600 ± 100 µM

Structure (SMILES): O=C(O)CCc1ccc(-c2ccccc2)n1-c1ccc(O)cc1 [Compound 7]
- reduction of synthase activity in Rat-1 cell lysate [1]: did not significantly inhibit
- improvement in potency toward hGYS1 relative to H23 (wild-type hGYS1): 2 fold
- reduction of synthase activity in HEK293-PTG cell lysate [3]: did not significantly inhibit

Structure (SMILES): O=C(CSCCC(=O)N[C@@H]1[C@@H](O)[C@H](O)[C@@H](COP(=O)(O)O)O[C@H]1O)Nc1ccc(-c2c3ccc(=O)cc-3oc3cc(O)ccc23)c(C(=O)O)c1 [GlcN6P-fluorescein-5-Ex]
- Kd (yGsy2p [8]): 7.6 ± 0.7 µM

Structure (SMILES): N[C@H]1C(O)O[C@H](COP(=O)(O)O)[C@@H](O)[C@@H]1O (stereo partly drawn) [GlcN6P, glucosamine-6-phosphate]
- AC50 (hGYS1 [7]): 5900 ± 100 µM
